# Data reported in ChEMBL document CHEMBL3259693, “Multitarget drug discovery for tuberculosis and other infectious diseases” (J Med Chem, 2014).
# Calls of active or inactive are those of the source. The calls are words filed in the database; no cut-off is given here.
# Tests used:
# [1] = tested on: Mycobacterium tuberculosis; experiment: Antimicrobial activity against Mycobacterium tuberculosis after 7 to 21 days by microdilution method; format: functional
# [2] = tested on: Mycolicibacterium smegmatis; experiment: Antimicrobial activity against Mycobacterium smegmatis after 10 hrs; format: functional
# [3] = tested on: Mycolicibacterium smegmatis; experiment: microbe, parasite or virus in culture; format: functional; conditions: ATCC 700084
# Plasmodium falciparum = experiment: Antimicrobial activity against Plasmodium falciparum 3D7 by intraerythrocytic assay; format: functional, organism-based
# MCF7 = experiment: Cytotoxicity against human MCF7 cells assessed as growth inhibition by MTT assay; format: cell-based
# [4] = tested on: Mycolicibacterium smegmatis; experiment: Inhibition of respiration in Mycobacterium smegmatis after 5 mins by methylene blue reduction assay in presence of NADH; format: functional, organism-based
# [5] = tested on: Mycolicibacterium smegmatis; experiment: Disruption of membrane potential in Mycobacterium smegmatis by DisC3(5) probe-based fluorescence spectrophotometry; format: functional, organism-based
# [6] = Inhibition of Escherichia coli N-terminal strep-tagged MenA expressed in Escherichia coli C43 (DE3) assessed as demethylmenaquinone-3 formation after 30 mins by HPLC analysis
# Escherichia coli [7] = experiment: Induction of collapse in deltapH in Escherichia coli inverted membrane vesicles by 31P NMR spectroscopy; format: functional, organism-based
# [8] = tested on: Mycobacterium tuberculosis; experiment: microbe, parasite or virus in culture; format: functional; conditions: ATCC 27294
# Escherichia coli [9] = experiment: microbe, parasite or virus in culture; format: functional, organism-based; conditions: ATCC 29425, 3 h
# [10] = target: T1, 4,4'-diapophytoene synthase (Staphylococcus aureus, UniProt A9JQL9); experiment: Inhibition of Staphylococcus aureus CrtM
# T1 sequence (A9JQL9 whole entry): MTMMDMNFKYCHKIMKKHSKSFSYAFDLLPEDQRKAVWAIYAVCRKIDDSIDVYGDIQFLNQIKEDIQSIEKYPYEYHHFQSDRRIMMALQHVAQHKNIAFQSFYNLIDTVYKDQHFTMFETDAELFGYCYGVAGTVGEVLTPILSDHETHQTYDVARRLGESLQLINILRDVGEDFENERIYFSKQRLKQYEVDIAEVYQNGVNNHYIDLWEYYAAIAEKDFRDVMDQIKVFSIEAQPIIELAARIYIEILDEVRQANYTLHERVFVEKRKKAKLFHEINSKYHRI
# Squalene synthase = target: T2, Squalene synthase (Homo sapiens, UniProt P37268); experiment: Inhibition of human SQS
# T2 sequence (P37268 whole entry): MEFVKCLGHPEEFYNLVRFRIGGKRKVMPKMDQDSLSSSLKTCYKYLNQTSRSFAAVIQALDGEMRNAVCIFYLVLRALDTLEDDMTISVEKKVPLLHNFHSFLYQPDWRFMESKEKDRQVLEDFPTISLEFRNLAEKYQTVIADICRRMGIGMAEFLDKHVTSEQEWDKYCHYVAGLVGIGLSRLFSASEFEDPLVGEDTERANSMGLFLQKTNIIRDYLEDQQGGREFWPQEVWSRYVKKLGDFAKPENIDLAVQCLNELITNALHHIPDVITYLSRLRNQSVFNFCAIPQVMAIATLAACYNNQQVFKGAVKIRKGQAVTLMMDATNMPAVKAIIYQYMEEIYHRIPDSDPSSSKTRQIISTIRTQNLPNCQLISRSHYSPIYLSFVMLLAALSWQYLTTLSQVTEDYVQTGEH
# [11] = tested on: Mycolicibacterium smegmatis; experiment: Induction of collapse in deltapH in Mycobacterium smegmatis inverted membrane vesicles at 30 to 150 uM by 31P NMR spectroscopy; format: functional
# Bacillus subtilis = experiment: Antimicrobial activity against Bacillus subtilis subsp. subtilis ATCC 6051 after 12 to 16 hrs by microbroth dilution method; format: functional, organism-based
# Staphylococcus aureus = experiment: Antimicrobial activity against methicillin-resistant Staphylococcus aureus USA300; format: functional
# Saccharomyces cerevisiae = experiment: Antimicrobial activity against Saccharomyces cerevisiae ATCC 208352 after 48 hrs by microbroth dilution method; format: functional, organism-based; conditions: ATCC 208352, 48 h
# Candida albicans = experiment: Antimicrobial activity against Candida albicans CAI-4; format: functional, organism-based
# [12] = Therapeutic index, ratio of IC50 for human MCF7 cells to IC50 for Plasmodium falciparum 3D7; format: cell-based; conditions: MCF7 cells versus Plasmodium falciparum 3D7, read-out: Ratio IC50
# Escherichia coli [13] = experiment: Ratio of IC50 for Escherichia coli ATCC 29425 in presence of 10% fetal bovine serum to IC50 for Escherichia coli ATCC 29425; format: functional
# Summary of the method: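 E. coli broth microdilution in LB. Culture was grown to OD600 ~0.4, diluted 500-fold, and exposed to compound from 0.3 mM, 2× serially diluted to 292 nM. Plates ran 3 h at 37 °C with or without 10% FBS. Viability was read by MTT at 570 nm, and IC50 was obtained by non-linear regression.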
# [14] = Inhibition of Mycobacterium smegmatis MenA; design: species or system Mycolicibacterium smegmatis
# [15] = Inhibition of Mycobacterium smegmatis MenG using radiolabeled S-adenosylmethionine as substrate after 1 hr by liquid scintillation counting analysis; design: species or system Mycolicibacterium smegmatis
# [16] = Therapeutic index, ratio of IC50 for human MCF7 cells to MIC for Mycobacterium tuberculosis ATCC 27294; format: cell-based; conditions: MCF7 cells versus Mycobacterium tuberculosis ATCC 27294, read-out: TI
# [17] = tested on: Mycolicibacterium smegmatis; conditions: at 40 to 120 µM
SMILES,MIC [3] [µM],IC50 (Plasmodium falciparum) [µM],IC50 (MCF7) [µM],IC50 [4] [µM],IC50 [5] [µM],IC50 [6] [µM],IC50 (Escherichia coli [7]) [µM],MIC [8] [µM],IC50 (Escherichia coli [9]) [µM],IC50 (Bacillus subtilis) [µM],MIC (Staphylococcus aureus) [µM],IC50 (Saccharomyces cerevisiae) [µM],IC50 (Candida albicans) [µM],further results
CC[C@@H](CO)NCCN[C@@H](CC)CO [ETHAMBUTOL],–,–,–,–,–,–,–,–,–,–,–,–,–,MIC [1]: 9.8 µM; MIC [2]: 4.9 µM
CC(C)=CCC/C(C)=C/COCCOC1C2CC3CC(C2)CC1C3 (stereo unspecified),150,24,220,600,150,4.2,15,–,–,–,–,–,–,–
CC(C)=CCC/C(C)=C/COCCNC1C2CC3CC(C2)CC1C3 (stereo unspecified),19,2.8,338,36,78,1.8,1,0.57,13,–,–,–,–,IC50 [10]: 100 µM; IC50 (Squalene synthase): 100 µM
N#CC(C#N)=NNc1cccc(Cl)c1,–,–,–,–,–,–,–,–,–,–,–,–,–,Activity [11]: Active
CC(C)=CCC/C(C)=C/COCC(=O)NC1C2CC3CC(C2)CC1C3 (stereo unspecified),72,11,27,280,150,16,7.4,34,–,49,–,–,–,–
CC(C)=CCC/C(C)=C/CNCCOc1cccc2ccccc12,37,–,22,140,130,3.3,7.1,19,46,7.4,25,11,37,–
CC(C)=CCC/C(C)=C/CNCCOC1C2CC3CC(C2)CC1C3 (stereo unspecified),4.8,2.4,30,0.5,31,0.4,0.8,0.06,8.5,48,24,5.4,36,selectivity ratio [12]: 40; Ratio IC50 (Escherichia coli [13]): 1.6; IC50 [10]: 100 µM; IC50 (Squalene synthase): 100 µM; IC50 [14]: 4 µM; IC50 [15]: 15 µM; selectivity ratio [16]: 900; inhibition [17]: Active
CC(C)=CCC/C(C)=C/CNC(=O)COC1C2CC3CC(C2)CC1C3 (stereo unspecified),18,18,35,330,150,5.8,12,2.2,–,–,–,–,–,–
CC(C)=CCC/C(C)=C/C[N+](C)(C)CCOC1C2CC3CC(C2)CC1C3 (stereo unspecified),24,0.16,6.5,0.5,51,1,18,1.6,76,8.6,16,31,37,–
CC(C)=CCC/C(C)=C/CNCCOc1ccccc1,44,51,23,2500,–,4.6,–,23,220,62,117,11,74,–
CC(C)[C@@H]1NC(=O)[C@H](C)OC(=O)[C@@H](C(C)C)NC(=O)[C@@H](C(C)C)OC(=O)[C@H](C(C)C)NC(=O)[C@H](C)OC(=O)[C@@H](C(C)C)NC(=O)[C@@H](C(C)C)OC(=O)[C@H](C(C)C)NC(=O)[C@H](C)OC(=O)[C@@H](C(C)C)NC(=O)[C@@H](C(C)C)OC1=O,–,–,–,–,–,–,–,–,–,–,–,–,–,Activity [11]: inactive
CC(C)=CCC/C(C)=C/CNCCCOC1C2CC3CC(C2)CC1C3 (stereo unspecified),18,2.4,9.8,4.8,50,1.9,1.1,4.6,6.7,8.7,23,7.8,19,–
CC(C)=CCC/C(C)=C/CNCCOC(C)(C)C,198,13,178,9500,150,4.6,4.7,24,–,–,–,174,–,–
CO[C@@H]1C[C@@H](C[C@H]2CC[C@H](C)[C@H]([C@@H](C)C(=O)O)O2)O[C@]2(O[C@](C)([C@H]3CC[C@@](C)([C@@H]4O[C@@H]([C@H]5O[C@@](O)(CO)[C@H](C)C[C@@H]5C)C[C@@H]4C)O3)C[C@H]2C)[C@@H]1C,–,–,–,–,–,–,–,–,–,–,–,–,–,Activity [11]: Active
CC(C)=CCC/C(C)=C/CNCCO[C@@H]1C[C@@H]2CC[C@@]1(C)C2(C)C,4.8,–,3.9,0.3,44,3.2,0.8,0.15,36,5.4,24,2.7,19,Ratio IC50 (Escherichia coli [13]): 1.6; IC50 [14]: 8 µM; IC50 [15]: 5.7 µM; EC50 [5]: 15 µg/mL; Activity [11]: Active
